# Measured values pooled from the literature.
# pEC50: −log10 of the molar value.
Structure (SMILES),target or system,assay,test system,conditions,endpoint,value
CC1=NN(CNc2c(O)c(S(=O)(=O)O)cc3ccccc23)C(=O)C1=NNn1c(-c2ccccc2)nc2ccccc2c1=O,Vibrio cholerae,"microbial growth, broth dilution",,24 h,MIC,83.7 µM
COc1ccc(OS(=O)(=O)NC(=O)CCCCc2ccccc2)cc1,Bacillus anthracis,microbial growth,STERNE34F2,,MIC,200 µg/mL
CC(=O)C1=C(O)C(CC(C)C)NC1=O (stereo not drawn),Stenotrophomonas maltophilia,microbial growth,ATCC13637,,MIC,> 200 µg/mL
CC1=NN(CNC(=O)c2ccccc2)C(=O)C1=NNn1c(-c2ccccc2)nc2ccccc2c1=O,Vibrio cholerae,"microbial growth, broth dilution",,24 h,MIC,51.9 µM
CCCCCCCCCCCCCCCC(=O)NP(=O)(O)O,Bacillus anthracis,microbial growth,STERNE34F2,,MIC,> 200 µg/mL
CC[C@H]1OC(=O)[C@H](C)[C@@H](O[C@H]2C[C@@](C)(OC)[C@@H](O)[C@H](C)O2)[C@H](C)[C@@H](O[C@@H]2O[C@H](C)C[C@H](N(C)C)[C@H]2O)[C@](C)(O)C[C@@H](C)C(=O)[C@H](C)[C@@H](O)[C@]1(C)O,Bacillus anthracis,microbial growth,34F2,,MIC,3.13 µM
CCCCCCCCCC#CCCCCC(=O)O,Leishmania infantum,parasite growth,,promastigote,pEC50,3.99
CCCCCCCCCCCCCCCC(=O)CP(=O)(O)O,Bacillus anthracis,microbial growth,STERNE34F2,,MIC,1.56 µg/mL
COc1ccc2cc1Oc1cc(ccc1OC)CCC(N[C@@H]1CCCc3ccccc31)CCCC2 (stereo partly drawn),Streptococcus pyogenes,"microbial growth, broth dilution",ATCC700294,,MIC,> 100 µg/mL
OC[C@H]1O[C@@H](n2cnc3c(NC4CCCC4)ncnc32)[C@H](O)[C@@H]1O,,MES seizures,rat,oral,ED50,> 10 mg/kg
CC1=NN(CNc2ccc(O)cc2)C(=O)C1=NNn1c(-c2ccccc2)nc2ccccc2c1=O,Vibrio cholerae,"microbial growth, broth dilution",,24 h,MIC,107 µM
Cn1cnc2nc(NCc3ccc(Cl)c(Cl)c3)[nH]c(=O)c21,Bifidobacterium,"microbial growth, agar dilution",,48 h,MIC,> 32 µg/mL
O=C(CCCCC1CCCCC1)CP(=O)(O)O,Bacillus anthracis,microbial growth,STERNE34F2,,MIC,200 µg/mL
COC[C@@H](NC(C)=O)C(=O)NCc1ccc(OCc2ccccc2)cc1,,MES seizures,rat,oral,ED50,< 10 mg/kg
CCOC(=O)Nc1ccc(NCc2ccc(F)cc2)cc1N,,MES seizures,rat,intraperitoneal,ED50,4.01 mg/kg
CN[C@H](CC(C)C)C(=O)N[C@H]1C(=O)N[C@@H](CC(N)=O)C(=O)N[C@H]2C(=O)N[C@H]3C(=O)N[C@H](C(=O)N[C@H](C(=O)O)c4cc(O)cc(O)c4-c4cc3ccc4O)[C@H](O)c3ccc(c(Cl)c3)Oc3cc2cc(c3O[C@@H]2O[C@H](CO)[C@@H](O)[C@H](O)[C@H]2O[C@H]2C[C@](C)(N)[C@H](O)[C@H](C)O2)Oc2ccc(cc2Cl)[C@H]1O,Bifidobacterium,"microbial growth, agar dilution",,48 h,MIC,2 µg/mL
CCCCCCCC/C=C\CCCCCCCCNC(=O)CP(=O)(O)O,Bacillus anthracis,microbial growth,STERNE34F2,,MIC,0.1 µg/mL
CC1=NN(CNc2ccccn2)C(=O)C1=NNn1c(-c2ccccc2)nc2ccccc2c1=O,Vibrio cholerae,"microbial growth, broth dilution",,24 h,MIC,55.2 µM
